Assay results: ChEMBL document CHEMBL3352265, “Potentially bioactive organotin(IV) compounds: synthesis, characterization, in vitro bioactivities and interaction with SS-DNA” (Eur J Med Chem, 2014)
Converted amounts (≈) assume the structure as drawn. The source made the active and inactive calls. The calls are words filed in the database; no cut-off is given here.

Columns and labels:
Escherichia coli [1] = test: Antibacterial activity against Escherichia coli ATCC 15224 at 40 mg/mL after 24 hrs by disc diffusion method; type: functional; settings: ATCC 15224, 24 h, read-out: DIZ
Outline: (§1)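 Disc diffusion. Strains grown in nutrient broth at 37 °C for 24 h. 1% culture (about 10^6 CFU/mL) mixed into nutrient agar at 45 °C and poured. 4 mm paper discs received compound at 40 mg/mL stock in DMSO; final concentrations tested were […]. DMSO served as negative control, roxithromycin and cefixime as positive controls. Triplicate plates incubated at 37 °C for 24 h. Complete-inhibition zone diameter (mm) recorded as the mean of 3.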

Staphylococcus aureus [2] = test: Antibacterial activity against Staphylococcus aureus ATCC 6538 at 40 mg/mL after 24 hrs by disc diffusion method; type: functional; settings: ATCC 6538, 24 h, read-out: DIZ; outline: as §1
Klebsiella aerogenes = test: Antibacterial activity against Enterobacter aerogenes ATCC 13048 at 40 mg/mL after 24 hrs by disc diffusion method; type: functional; settings: ATCC 13048, 24 h, read-out: DIZ; outline: as §1
Salmonella typhimurium [3] = test: Antibacterial activity against Salmonella typhimurium ATCC 14028 at 40 mg/mL after 24 hrs by disc diffusion method; type: functional, Salmonella enterica subsp. enterica serovar Typhimurium; settings: Salmonella enterica, ATCC 14028, 24 h; read-out: DIZ; outline: as §1
[4] = system: Bordetella bronchiseptica; test: Antibacterial activity against Bordetella bronchiseptica ATCC 4617 at 40 mg/mL after 24 hrs by disc diffusion method; type: functional; settings: ATCC 4617, 24 h, read-out: DIZ; outline: as §1
Bacillus spizizenii [5] = test: Antibacterial activity against Bacillus subtilis ATCC 6633 at 40 mg/mL after 24 hrs by disc diffusion method; type: functional; settings: ATCC 6633, 24 h, read-out: DIZ; outline: as §1
Escherichia coli [6] = test: Antibacterial activity against Escherichia coli ATCC 15224 after 18 hrs by microdilution method; type: functional; settings: ATCC 15224, 18 h
Outline: (§2)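 Broth microdilution. Twofold dilutions in culture broth at […]. Each well inoculated with bacterial suspension (10^8 CFU/mL, about 10^5 CFU/well). Sterility control and growth control (broth plus DMSO) included. Incubated at 36 °C for 18 h, in triplicate. MIC taken as the lowest concentration inhibiting growth, given in micrograms per mL.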

Staphylococcus aureus [7] = test: Antibacterial activity against Staphylococcus aureus ATCC 6538 after 18 hrs by microdilution method; type: functional; settings: ATCC 6538, 18 h; outline: as §2
Salmonella typhimurium [8] = test: Antibacterial activity against Salmonella typhimurium ATCC 14028 after 18 hrs by microdilution method; type: functional, Salmonella enterica subsp. enterica serovar Typhimurium; settings: Salmonella enterica, ATCC 14028, 18 h; outline: as §2
[9] = system: Bordetella bronchiseptica; test: Antibacterial activity against Bordetella bronchiseptica ATCC 4617 after 18 hrs by microdilution method; type: functional; settings: ATCC 4617, 18 h; outline: as §2
Bacillus spizizenii [10] = test: Antibacterial activity against Bacillus subtilis ATCC 6633 after 18 hrs by microdilution method; type: functional; settings: ATCC 6633, 18 h; outline: as §2
Aspergillus niger = test: Antifungal activity against Aspergillus niger FCBP 0198 at 40 mg/mL after 7 days by disc diffusion method; type: functional; settings: FCBP 0198, 168 h, read-out: DIZ
Outline: (§3)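 Disc diffusion on SDA. Fungi cultured at 28 °C for 24 h. 4 mm discs received compound at 40 mg/mL stock in DMSO. DMSO served as negative control, terbinafine as positive control. Plates incubated at 28 °C for 7 days. Growth diameter (mm) measured and inhibition calculated against the negative control. MIC taken as the lowest concentration with no growth.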

Aspergillus fumigatus = test: Antifungal activity against Aspergillus fumigatus FCBP 66 at 40 mg/mL after 7 days by disc diffusion method; type: functional; settings: FCBP 66, 168 h, read-out: DIZ; outline: as §3
Aspergillus flavus = test: Antifungal activity against Aspergillus flavus FCBP 0064 at 40 mg/mL after 7 days by disc diffusion method; type: functional; settings: FCBP 0064, 168 h, read-out: DIZ; outline: as §3
Mucor = test: Antifungal activity against Mucor FCBP 0400 at 40 mg/mL after 7 days by disc diffusion method; type: functional; settings: FCBP 0400, 168 h, read-out: DIZ; outline: as §3
Artemia salina = test: Cytotoxicity in brine shrimp assessed as mortality after 24 hrs; type: functional; settings: read-out: LD50 (the source's name)
[11] = system: Agrobacterium tumefaciens; test: Antitumor activity against Agrobacterium tumefaciens -induced tumor at 1000 ug/ml after 21 days by potato disc bioassay technique; type: functional
Outline: (§4)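 Potato disc assay with 48 h culture of A. tumefaciens At-10. Inoculum contained compound at […]. Red-skinned potatoes sterilized in 0.1% HgCl2; 8 mm × 4 mm discs placed ten per 1.5% agar plate, […] each. Incubated at 28 °C in the dark for 21 days, in triplicate. Discs stained with Lugol's and tumors counted. Percent inhibition calculated against the negative control.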

[12] = system: Agrobacterium tumefaciens; test: Antitumor activity against Agrobacterium tumefaciens -induced tumor at 100 ug/ml after 21 days by potato disc bioassay technique; type: functional; outline: as §4
[13] = system: Agrobacterium tumefaciens; test: Antitumor activity against Agrobacterium tumefaciens -induced tumor at 10 ug/ml after 21 days by potato disc bioassay technique; type: functional; outline: as §4
[14] = system: Agrobacterium tumefaciens; test: Antitumor activity against Agrobacterium tumefaciens -induced tumor after 21 days by potato disc bioassay technique; type: functional, organism-based; settings: 504 h; outline: as §4
Escherichia coli [15] = test: Induction of Escherichia coli pBR322 DNA damage assessed as open circular form at 1000 ug/ml after 60 mins by gel electrophoresis
Escherichia coli [16] = test: Induction of Escherichia coli pBR322 DNA damage assessed as open circular form at 100 ug/ml after 60 mins by gel electrophoresis
Escherichia coli [17] = test: Induction of Escherichia coli pBR322 DNA damage assessed as open circular form at 10 ug/ml after 60 mins by gel electrophoresis
Escherichia coli [18] = test: Induction of Escherichia coli pBR322 DNA damage assessed as open circular form at 1 ug/ml after 60 mins by gel electrophoresis
Leishmania major = test: Antileishmanial activity against Leishmania major kwh 23 after 72 hrs using neobar counting by microscopy; type: functional, organism-based; settings: kwh 23, 72 h
Outline: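 Leishmania major promastigotes grown 7 days at 24 °C in medium 199 with 10% FBS. Samples as 10,000 ppm DMSO stocks, added to reach 200 ppm in the first row and serially diluted in 96-well plates, DMSO kept <5%. DMSO negative and amphotericin B positive controls. Incubated 72 h at 24 °C. Mortality counted in a counting chamber by light microscopy. Run 3 times. IC50 is the concentration giving 50% parasite reduction.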

Work on `COc1ccccc1NC(=O)CCC(=O)O` yielded a zone of inhibition at 40000 µg/mL (Escherichia coli [1]) of 16 mm, a zone of inhibition at 40000 µg/mL (Staphylococcus aureus [2]) of 11 mm and a zone of inhibition at 40000 µg/mL (Klebsiella aerogenes) of 0 mm. It also gave a zone of inhibition at 40000 µg/mL (Salmonella typhimurium [3]) of 8 mm, a zone of inhibition at 40000 µg/mL [4] of 9 mm and a zone of inhibition at 40000 µg/mL (Bacillus spizizenii [5]) of 10 mm. For the same molecule, the MIC (Escherichia coli [6]) was 100 µg/mL (≈ 448 µM), the MIC (Staphylococcus aureus [7]) was 100 µg/mL (≈ 448 µM) and the MIC (Salmonella typhimurium [8]) was 200 µg/mL (≈ 896 µM). The MIC [9] was 200 µg/mL (≈ 896 µM), the MIC (Bacillus spizizenii [10]) was 200 µg/mL (≈ 896 µM) and the zone of inhibition at 40000 µg/mL (Aspergillus niger) was 0 mm. For the same molecule, the zone of inhibition at 40000 µg/mL (Aspergillus fumigatus) was 0 mm, the zone of inhibition at 40000 µg/mL (Aspergillus flavus) was 0 mm and the zone of inhibition at 40000 µg/mL (Mucor) was 0 mm. For the same molecule, the LC50 (Artemia salina) was 192 µg/mL (≈ 861 µM), the Activity [11] was 62.64% and the Activity [12] was 31.14%. For the same molecule, the Activity [13] was 5.63%, the IC50 [14] was 410 µg/mL (≈ 1840 µM) and the Activity (Escherichia coli [15]) was “inactive”. For the same molecule, the Activity (Escherichia coli [16]) was “inactive”, the Activity (Escherichia coli [17]) was “inactive” and the Activity (Escherichia coli [18]) was “inactive”. The IC50 (Leishmania major) was 0.00342 µg/mL (≈ 0.0153 µM).
